The subject of data set [1] is Rattus norvegicus. The experiment in a line: Inhibition against adjuvant-induced paw edema at a dose of 25 mg/kg in male Sprague-Dawley rats. Type of data set: functional. Put shortly:
(§1)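 Male Sprague-Dawley rats (180–200 g), left hindpaw injected intradermally with 0.1 mL Freund's complete adjuvant. Compound or vehicle given by gastric gavage just before FCA (day 0) and at 24 and 48 h. Paw volume read by plethysmometer before FCA and on day 3. Edema is the day 0 to day 3 volume difference, averaged per group.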

A short description of data set [2]: Inhibitory activity against prostaglandin biosynthesis in stimulated chondrocyte cell culture. Type of data set: functional.
The subject of data set [3] is Mus musculus. The experiment in a line: Inhibition against writhing induced by Phenylbenzoquinone in male swiss albino mice at 25 mg/kg. The format is functional. In short, it runs like this:
(§2)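 Mice in groups of 10, fasted overnight, dosed by gastric gavage with compound or vehicle (0.5% Tween 80 in distilled water). PBQ given ip 1 h later (0.15 mL of 0.02% per 10 g body weight). Writhes counted per mouse over the following 15 min. […] Benzylamine salts dosed as free acid.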

The nature of data set [4]: Partition coefficient (logP). Type of data set: physicochemical. Particulars: octanol/water. In short, it runs like this:
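Calculated by computer program, not measured experimentally.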

The species entered for data set [5] is Mus musculus. The experiment in a line: Inhibition against writhing induced by Phenylbenzoquinone in male swiss albino mice. Type of data set: functional. In short, it runs like this:
as §2
Background: Writhing tests count abdominal constrictions after an irritant is injected.

Data set [6] deals with Mus musculus. Briefly: Inhibition against writhing induced by Phenylbenzoquinone in male swiss albino mice at 10 mg/kg. Type of data set: functional. In short, it runs like this:
as §2

Data set [7] relates to Mus musculus. Briefly: Inhibition against writhing induced by Phenylbenzoquinone in male swiss albino mice; at 25 mg/kg. Type of data set: functional. Put shortly: as §2
In data set [8] the test system is Mus musculus. The experiment in a line: Inhibition against writhing induced by Phenylbenzoquinone in male swiss albino mice at 200 mg/kg. Type of data set: functional. Put shortly:
as §2

For data set [9], the system named is Rattus norvegicus. Briefly: Inhibition against adjuvant-induced paw edema at a dose of 25 mg/kg in Male Sprague-Dawley rats. Type of data set: functional. In short, it runs like this: as §1

For orientation: inhibition in vivo means how much of the control response was suppressed. Usually IC50 stands for the midpoint of a concentration-inhibition curve. High values mean lower potency, low ones higher potency. Turning to `C=CC[C@@H]1COC(CC)(CC(=O)O)c2[nH]c3c(C)cccc3c21` (stereo not given in full), the results for the inhibition in vivo at 25 mg/kg in the data set on Rattus norvegicus [1] and in the data set on Mus musculus [3] were 31% and 15%, respectively. Besides, in data set [2], the IC50 was greater than 10 µM.
In the case of `CCc1cccc2c3c([nH]c12)C(CC)(CC(=O)O)CC[C@H]3Cc1ccccc1` (stereo not given in full), the values for the inhibition in vivo at 25 mg/kg with Rattus norvegicus [1] and in the data set with Mus musculus [3] were 6% and 15%, respectively.
The corresponding values for `C=CC[C@@H]1COC(CC)(CC(=O)O)c2[nH]c3c(CCC)cccc3c21` (stereo not given in full) are 36% and 2%.
Usually logP stands for a log measure of how a compound divides between an organic and an aqueous phase. For orientation: ED50 means the dose that gives a 50% effect, or the effect in half of the subjects. A lower ED50 goes with an effect at a small dose. In data set [4], `C=CC[C@H]1COC(CC)(CC(=O)O)c2[nH]c3c(CC)cccc3c21` (stereo not given in full) gave a logP of 4.5. Besides, in the data set listed under Mus musculus [5], the median effective dose (ED50) turned out to be 6.2 mg/kg. The compound further displayed an IC50 in [2] of 0.3 µM.
The compound `CCc1cccc2c3c([nH]c12)C(CC)(CC(=O)O)CC[C@@H]3Cc1ccccc1` (stereo not given in full) displayed a logP in [4] of 7.4. Besides, the ED50 in the data set listed under Mus musculus [5] was found to be 22.3 mg/kg. For the same compound, the inhibition in vivo at 25 mg/kg in the data set with Rattus norvegicus [1] stood at 38%.
As for `CCc1cccc2c3c([nH]c12)C(CC)(CC(=O)O)CC[C@@H]3c1ccccc1` (stereo not given in full), the inhibition in vivo at 25 mg/kg was found to be 12% in the data set on Rattus norvegicus [1] and 17% in the data set on Mus musculus [3].
Compound `C=CC[C@H]1COC(CC)(CC(=O)O)c2[nH]c3c(CCC)cccc3c21` (stereo not given in full) gave an ED50 in the data set listed under Mus musculus [5] of 9.5 mg/kg. In addition, the inhibition in vivo at 25 mg/kg in the data set with Rattus norvegicus [1] was determined as 32%.
On to `C=CC[C@H]1CC[C@](CC)(CC(=O)O)c2[nH]c3c(CC)cccc3c21`, for which the inhibition in vivo at 25 mg/kg in the data set on Rattus norvegicus [1] is 0%; with Mus musculus [3] it was 5%. Moreover, half-maximal inhibition in data set [2] (IC50) required 4 µM.
For the compound `CCC1(CC(=O)O)CC[C@H](Cc2ccccc2)c2c1[nH]c1c(C)cccc21` (stereo not given in full), the logP in data set [4] was determined as 6.9. In the data set listed under Mus musculus [5], the ED50 turned out to be 3.4 mg/kg. In the data set with Rattus norvegicus [1], the inhibition in vivo at 25 mg/kg worked out at 43%.
For `C=CCC[C@H]1CCC(CC)(CC(=O)O)c2[nH]c3c(CC)cccc3c21` (stereo not given in full), the inhibition in vivo at 25 mg/kg is 43% in the data set on Rattus norvegicus [1] and 2% in the data set on Mus musculus [3].
Consider `CCc1cccc2c3c([nH]c12)C(CC)(CC(=O)O)CCC3` (stereo not given), for which the logP in data set [4] turned out to be 5.3. The same compound yielded an IC50 in [2] of 0.02 µM.
In the data set with Mus musculus [3], `CCC[C@H]1CCC(CC)(CC(=O)O)c2[nH]c3c(CC)cccc3c21` (stereo not given in full) came in with an inhibition in vivo at 25 mg/kg of 15%.
Compound `C=CC[C@H]1CCC(CC)(CC(=O)O)c2[nH]c3c(CC)cccc3c21` (stereo not given in full) registered a logP in data set [4] of 6.3. The ED50 in the data set filed under Mus musculus [5] was 10.6 mg/kg. The inhibition in vivo at 25 mg/kg in the data set on Rattus norvegicus [1] worked out at 44%. The same compound yielded an IC50 in data set [2] of 0.015 µM.
For the compound `CCC1(CC(=O)O)CC[C@@H](Cc2ccccc2)c2c1[nH]c1c(C)cccc21` (stereo not given in full), the inhibition in vivo at 25 mg/kg with Rattus norvegicus [1] was 24%. The same compound showed an inhibition in vivo at 10 mg/kg with Mus musculus [6] of 5%.
In the case of `C=CC[C@H]1CCC(CC)(CC(=O)O)c2[nH]c3ccccc3c21` (stereo not given in full), in [4], the logP stood at 5.2. Also, the ED50 in the data set filed under Mus musculus [5] was determined as 19.6 mg/kg. The IC50 in [2] is 0.05 µM.
Turning to `CCC1(CC(=O)O)OC[C@@H](Cc2ccccc2)c2c1[nH]c1c(C)cccc21` (stereo not given in full), the inhibition in vivo at 25 mg/kg with Rattus norvegicus [1] was 40%; with Mus musculus [3] it was 11%.
In data set [4], `C=CC[C@H]1CCC(CC)(CC(=O)O)c2[nH]c3c(C)cccc3c21` (stereo not given in full) yielded a logP of 5.8. In the data set filed under Mus musculus [5], this compound registered an ED50 of 8.3 mg/kg. Also, in data set [2], it took 0.05 µM to reach half-maximal inhibition (IC50).
On to `CCC1(CC(=O)O)OC[C@H](CCc2ccccc2)c2c1[nH]c1ccccc21` (stereo not given in full), for which the inhibition in vivo at 25 mg/kg in the data set with Rattus norvegicus [1] and in the data set on Mus musculus [7] was 0% throughout.
As to `CCc1cccc2c3c([nH]c12)C(CC)(CC(=O)O)CC[C@H]3c1ccccc1` (stereo not given in full), the figures for the inhibition in vivo at 25 mg/kg in the data set on Rattus norvegicus [1] and in the data set with Mus musculus [3] were 37% and 28%, respectively.
The corresponding values for `C=CCC[C@@H]1CCC(CC)(CC(=O)O)c2[nH]c3c(CC)cccc3c21` (stereo not given in full) are 16% and 0%.
In [4], `C=CC[C@H]1CCC(CC)(CC(=O)O)c2[nH]c3c(CCC)cccc3c21` (stereo not given in full) yielded a logP of 6.9. The compound further displayed an ED50 in the data set filed under Mus musculus [5] of 28.7 mg/kg. In the data set with Rattus norvegicus [1], the inhibition in vivo at 25 mg/kg amounted to 39%.
Turning to `C=CC[C@@H]1COC(CC)(CC(=O)O)c2[nH]c3c(CC)cccc3c21` (stereo not given in full), the inhibition in vivo at 25 mg/kg in the data set on Rattus norvegicus [1] is 55%; in the data set on Mus musculus [3], 33%.
On the same counts, the results for `C=C[C@@H]1CCC(CC)(CC(=O)O)c2[nH]c3c(CC)cccc3c21` (stereo not given in full) are 62% and 0%.
Consider `C=CC[C@H]1CC[C@@](CC)(CC(=O)O)c2[nH]c3c(CC)cccc3c21`, for which the inhibition in vivo at 25 mg/kg with Rattus norvegicus [1] came out at 54%; in the data set on Mus musculus [3], 94%. For the same compound, it took 0.015 µM to reach half-maximal inhibition in data set [2] (IC50).
On the same counts, the results for `C=CC[C@@H]1COC(CC)(CC(=O)O)c2[nH]c3ccccc3c21` (stereo not given in full) are 30%, 25% and greater than 10 µM.
As for `CCC1(CC(=O)O)OC[C@@H](CCc2ccccc2)c2c1[nH]c1ccccc21` (stereo not given in full), the inhibition in vivo at 25 mg/kg in the data set with Rattus norvegicus [1] was determined as 20%; with Mus musculus [7], 0%.
For the compound `CCC1(CC(=O)O)CC[C@H](Cc2ccccc2)c2c1[nH]c1ccccc21` (stereo not given in full), the logP in data set [4] was 6.2. In the data set filed under Mus musculus [5], this compound registered an ED50 of 1.2 mg/kg. Also, the inhibition in vivo at 25 mg/kg in the data set on Rattus norvegicus [1] was 49%. This compound also registered an IC50 in data set [2] of 0.011 µM.
In the case of `C=CC[C@@H]1CCC(CC)(CC(=O)O)c2[nH]c3c(CC)cccc3c21` (stereo not given in full), in the data set with Mus musculus [8], the inhibition in vivo at 200 mg/kg was 23%. Further, the inhibition in vivo at 25 mg/kg in the data set with Rattus norvegicus [1] is 35%.
As to `C=CC[C@H]1COC(CC)(CC(=O)O)c2[nH]c3ccccc3c21` (stereo not given in full), the inhibition in vivo at 25 mg/kg in the data set on Rattus norvegicus [9] is 46%; in the data set with Mus musculus [3], 21%. Besides, the logP in data set [4] was determined as 3.3. The same compound registered an IC50 in data set [2] of 0.12 µM.
On to `CCc1cccc2c3c([nH]c12)C(CC)(CC(=O)O)OC[C@@H]3Cc1ccccc1` (stereo not given in full), for which the logP in [4] was 5.6. In the data set on Rattus norvegicus [1], the inhibition in vivo at 25 mg/kg worked out at 15%.
Consider `CCC1(CC(=O)O)CC[C@@H](Cc2ccccc2)c2c1[nH]c1ccccc21` (stereo not given in full), for which the inhibition in vivo at 25 mg/kg in the data set on Rattus norvegicus [1] turned out to be 42%; in the data set on Mus musculus [3], 4%.
As for `CCC1(CC(=O)O)OC[C@H](Cc2ccccc2)c2c1[nH]c1c(C)cccc21` (stereo not given in full), the logP in [4] is 5. This compound also displayed an ED50 in the data set listed under Mus musculus [5] of 4.7 mg/kg. Besides, the inhibition in vivo at 25 mg/kg with Rattus norvegicus [1] came out at 47%.
With `CCc1cccc2c3c([nH]c12)C(CC)(CC(=O)O)CC[C@@H]3CC1CC1` (stereo not given in full), the inhibition in vivo at 25 mg/kg is 19% with Rattus norvegicus [1] and 0% in the data set on Mus musculus [3].
In turn, `C=CC[C@H]1COC(CC)(CC(=O)O)c2[nH]c3c(C)cccc3c21` (stereo not given in full) yielded a logP in data set [4] of 4. Moreover, the inhibition in vivo at 25 mg/kg in the data set with Rattus norvegicus [1] is 54%; in the data set with Mus musculus [3], 10%. The same compound gave an IC50 in data set [2] of 0.2 µM.
As for `C=C[C@H]1CCC(CC)(CC(=O)O)c2[nH]c3c(CC)cccc3c21` (stereo not given in full), the inhibition in vivo at 25 mg/kg in the data set on Rattus norvegicus [1] is 30%; in the data set with Mus musculus [3] it was 21%.
In data set [4], `CCC1(CC(=O)O)OC[C@H](Cc2ccccc2)c2c1[nH]c1ccccc21` (single isomer, unassigned) [DEXPEMEDOLAC] had a logP of 4.4. Besides, the ED50 in the data set listed under Mus musculus [5] worked out at 2 mg/kg. In addition, the inhibition in vivo at 25 mg/kg in the data set on Rattus norvegicus [1] turned out to be 37%. The compound further gave an IC50 in [2] of 0.023 µM.
`CCc1cccc2c3c([nH]c12)C(CC)(CC(=O)O)OCC3` (stereo not given) [ETODOLAC]: in [2], inhibition was half-maximal at 0.023 µM (IC50).
Regarding `COc1ccc2c(c1)c(CC(=O)O)c(C)n2C(=O)c1ccc(Cl)cc1` [INDOMETHACIN], the 50% effect level in the data set filed under Mus musculus [5] (ED50) was put at a dose of 1.5 mg/kg. Further, half-maximal inhibition in [2] (IC50) required 0.011 µM.

(Values after ChEMBL document CHEMBL1124231, “Structure-activity relationships among analogues of pemedolac, cis-1-ethyl-1,3,4,9-tetrahydro-4-(phenylmethyl)pyrano[3,4-b]indo le-1-a cetic acid, a potent analgesic agent” (J Med Chem, 1988).)
